Reference: ChEMBL document CHEMBL6078712, “Triterpenoid phthalimides as selective anti-cancer agents targeting mitochondrial apoptosis” (Eur J Med Chem, 2025)
Activity calls are given as the source filed them. No cut-off for these calls is given here.

How the values were obtained:
CCRF-CEM [1] = test: Cytotoxicity against human CCRF-CEM cells assessed as inhibition of cell growth incubated for 72 hrs by MTS assay; assay type: functional, cell-based
How it was run: (§1)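 MTS assay on eight human cancer lines and two non-tumour fibroblast lines. IC50 is the concentration that inhibits cell growth by 50 %. SD typically up to 15 % of the mean.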

CEM-DNR = test: Cytotoxicity against human CEM-DNR cells assessed as inhibition of cell growth incubated for 72 hrs by MTS assay; assay type: functional, cell-based; how it was run: as §1
HCT 116 TP53(-/-) = test: Cytotoxicity against human HCT116-p53-null cells assessed as inhibition of cell growth incubated for 72 hrs by MTS assay; assay type: functional, cell-based; how it was run: as §1
K562 = test: Cytotoxicity against human K562 cells assessed as inhibition of cell growth incubated for 72 hrs by MTS assay; assay type: functional, cell-based; conditions: K562, 72 h; how it was run: as §1
A549 = test: Cytotoxicity against human A549 cells assessed as inhibition of cell growth incubated for 72 hrs by MTS assay; assay type: functional, cell-based; conditions: A549, 72 h; how it was run: as §1
U2OS = test: Cytotoxicity against human U2OS cells assessed as inhibition of cell growth incubated for 72 hrs by MTS assay; assay type: functional, cell-based; how it was run: as §1
[2] = Cytotoxicity against human BJ cells assessed as inhibition of cell growth incubated for 72 hrs by MTS assay; assay type: toxicity, cell-based; how it was run: as §1
[3] = Cytotoxicity against human MRC5 cells assessed as inhibition of cell growth incubated for 72 hrs by MTS assay; assay type: toxicity, cell-based; how it was run: as §1
[4] = Stability in human plasma assessed as compound remaining at 2 uM incubated for 15 mins by RF-MS analysis; assay type: ADME, cell-free; conditions: read-out: Stability
How it was run: (§2)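 Human plasma stability, plasma protein binding and liver microsome stability, each run in triplicate. Error deviations below 10 %.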

[5] = Stability in human plasma assessed as compound remaining at 2 uM incubated for 30 mins by RF-MS analysis; assay type: ADME, cell-free; conditions: read-out: Stability; how it was run: as §2
[6] = Stability in human plasma assessed as compound remaining at 2 uM incubated for 60 mins by RF-MS analysis; assay type: ADME, cell-free; conditions: read-out: Stability; how it was run: as §2
[7] = Stability in human plasma assessed as compound remaining at 2 uM incubated for 120 mins by RF-MS analysis; assay type: ADME, cell-free; conditions: read-out: Stability; how it was run: as §2
[8] = Plasma protein binding in human assessed as fraction bound at 10 uM incubated for 4 hrs by rapid equilibrium dialysis based RF-MS analysis; assay type: ADME, cell-free; conditions: read-out: PPB (converted); how it was run: as §2
[9] = Metabolic stability in human liver microsomes assessed as parent compound remaining at 2 uM incubated for 15 mins in presence of NADPH by RF-MS analysis; assay type: ADME, Microsome; conditions: read-out: Stability; how it was run: as §2
[10] = Metabolic stability in human liver microsomes assessed as parent compound remaining at 2 uM incubated for 30 mins in presence of NADPH by RF-MS analysis; assay type: ADME, Microsome; conditions: read-out: Stability; how it was run: as §2
CCRF-CEM [11] = test: Induction of apoptosis in human CCRF-CEM cells assessed as viable cells at 1 times IC50 incubated for 24 hrs by Annexin V-FITC and PI staining based flow cytometric analysis (reference value: 97.4 %); assay type: functional
How it was run: (§3)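 Washed in Ca2+-containing binding buffer, then stained 15 min at room temperature in the dark with Annexin V-FITC and propidium iodide (PI at half the kit-recommended level). Read at once by flow cytometry with a 488 nm laser, ≥10,000 cells. Debris excluded; quadrants viable, early apoptotic, late apoptotic/necrotic, necrotic. Three independent experiments.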

CCRF-CEM [12] = test: Induction of apoptosis in human CCRF-CEM cells assessed as early apoptotic cells at 1 times IC50 incubated for 24 hrs by Annexin V-FITC and PI staining based flow cytometric analysis (reference value: 2.1 %); assay type: functional; how it was run: as §3
CCRF-CEM [13] = test: Induction of apoptosis in human CCRF-CEM cells assessed as late apoptotic cells at 1 times IC50 incubated for 24 hrs by Annexin V-FITC and PI staining based flow cytometric analysis (reference value: 0.4 %); assay type: functional; how it was run: as §3
CCRF-CEM [14] = test: Induction of apoptosis in human CCRF-CEM cells assessed as viable cells at 5 times IC50 incubated for 24 hrs by Annexin V-FITC and PI staining based flow cytometric analysis (reference value: 97.4 %); assay type: functional; how it was run: as §3
CCRF-CEM [15] = test: Induction of apoptosis in human CCRF-CEM cells assessed as late apoptotic cells at 5 times IC50 incubated for 24 hrs by Annexin V-FITC and PI staining based flow cytometric analysis (reference value: 0.4 %); assay type: functional; how it was run: as §3
CCRF-CEM [16] = test: Induction of apoptosis in human CCRF-CEM cells assessed as necrotic cells at 5 times IC50 incubated for 24 hrs by Annexin V-FITC and PI staining based flow cytometric analysis (reference value: 0.4 %); assay type: functional; how it was run: as §3
Mitochondrial membrane [17] = test: Induction of mitochondrial membrane potential depolarization in human CCRF-CEM cells assessed as fold increase in fluorescence intensity at 5 times IC50 incubated for 24 hrs by JC-1 staining based flow cytometry; assay type: cell membranes
Mitochondrial membrane [18] = test: Induction of mitochondrial membrane potential depolarization in human CCRF-CEM cells assessed as fold increase in fluorescence intensity incubated for 24 hrs by JC-1 staining based flow cytometry; assay type: cell membranes
CCRF-CEM [19] = test: Induction of cell cycle arrest in human CCRF-CEM cells assessed as increase in accumulation of G0/G1 phase at 1 times IC50 incubated for 24 hrs by RNase/PI staining based flow cytometry; assay type: functional
How it was run: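 Propidium iodide staining and flow cytometry with a 488 nm laser, ≥10,000 intact cells. Phase proportions compared with untreated cells; SEM of three independent experiments.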

CCRF-CEM [20] = test: Inhibition of RNA synthesis in human CCRF-CEM cells at 1 times IC50 incubated for 24 hrs by BrU incorporation based flow cytometry; assay type: functional
How it was run: (§4)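 Fixed in 1 % paraformaldehyde/0.05 % NP-40 (15 min at room temperature, then 4 °C overnight). Stained with cross-reacting anti-BrdU plus FITC secondary (45 min each), then PI/RNase A. Flow cytometry; % BrU-positive cells.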

CCRF-CEM [21] = test: Inhibition of RNA synthesis in human CCRF-CEM cells at 5 times IC50 incubated for 24 hrs by BrU incorporation based flow cytometry; assay type: functional; how it was run: as §4
CCRF-CEM [22] = test: Induction of cell cycle arrest in human CCRF-CEM cells assessed as downregulation of AKT phosphorylation at 1 times IC50 incubated for 24 hrs by Western blotting analysis; assay type: functional, cell-based
How it was run: (§5)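 30 µg protein per lane on SDS-PAGE, transferred to nitrocellulose, blocked in 5 % BSA/TBS-Tween. Primary antibodies overnight at 4 °C (Akt, P-Akt Ser473, STAT-3, caspase-3, PARP, cyclin D, cyclin A, Bcl-xL, Bak, Bid, Bim), then HRP secondary and ECL detection. GAPDH as loading control.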

CCRF-CEM [23] = test: Induction of cell cycle arrest in human CCRF-CEM cells assessed as downregulation of total AKT expression at 5 times IC50 incubated for 24 hrs by Western blotting analysis; assay type: functional, cell-based; how it was run: as §5
CCRF-CEM [24] = test: Induction of cell cycle arrest in human CCRF-CEM cells assessed as downregulation of total STAT3 expression at 5 times IC50 incubated for 24 hrs by Western blotting analysis; assay type: functional, cell-based; how it was run: as §5
CCRF-CEM [25] = test: Induction of cell cycle arrest in human CCRF-CEM cells assessed as downregulation of Cyclin D expression at 5 times IC50 incubated for 24 hrs by Western blotting analysis; assay type: functional, cell-based; how it was run: as §5
CCRF-CEM [26] = test: Induction of apoptosis in human CCRF-CEM cells assessed as downregulation of caspase-3 expression at 5 times IC50 incubated for 24 hrs by Western blotting analysis; assay type: functional, cell-based; how it was run: as §5
CCRF-CEM [27] = test: Induction of apoptosis in human CCRF-CEM cells assessed as upregulation of BIM expression at 1 to 5 times IC50 incubated for 24 hrs by Western blotting analysis; assay type: functional, cell-based; how it was run: as §5

Compound `CC(=O)O[C@H]1CC[C@]2(C)[C@H]3CC[C@@H]4[C@H]5[C@H](c6cc7c(c(-c8ccccc8)c6)C(=O)N(c6cc[nH]n6)C7=O)CC[C@]5(C(=O)O)CC[C@@]4(C)[C@]3(C)CC[C@H]2C1(C)C` has an IC50 (CCRF-CEM [1]) of 5.13 µM, an IC50 (CEM-DNR) of 11.5 µM and an IC50 (HCT 116 TP53(-/-)) of 13.7 µM. The IC50 (K562) was 14.5 µM, the IC50 (A549) was 18.9 µM and the IC50 (U2OS) was 13.8 µM. It also gave an IC50 at 72 h [2] of 31.8 µM, an IC50 at 72 h [3] of 22.6 µM and a remaining at 0.25 h, 2 µM [4] of 97%. The remaining at 0.5 h, 2 µM [5] was 91%, the remaining at 1 h, 2 µM [6] was 92% and the remaining at 2 h, 2 µM [7] was 86%. The fraction unbound at 4 h, 10 µM [8] was 0.121, the remaining at 0.25 h, 2 µM [9] was 99% and the remaining at 0.5 h, 2 µM [10] was 99%. The Activity (CCRF-CEM [11]) was 92.8%, the Activity (CCRF-CEM [12]) was 4.8% and the Activity (CCRF-CEM [13]) was 2.4%. For the same compound, the Activity (CCRF-CEM [14]) was 86.5%, the Activity (CCRF-CEM [15]) was 5.5% and the Activity (CCRF-CEM [16]) was 0.1%. The fold change (FC) (Mitochondrial membrane [17]) was over 20, the Activity (Mitochondrial membrane [18]) was “Dose-dependent-effect” and the Activity (CCRF-CEM [19]) was “Active; Slight Increased Activity Observed”. For the same compound, the “inhibition (INH)” value (CCRF-CEM [20]) was 23.8%, the “inhibition (INH)” value (CCRF-CEM [21]) was 47.4% and the Activity (CCRF-CEM [22]) was “Active”. For the same compound, the Activity (CCRF-CEM [23]) was “Active; Slight Activity Observed”, the Activity (CCRF-CEM [24]) was “Active” and the Activity (CCRF-CEM [25]) was “Active”. For the same compound, the Activity (CCRF-CEM [26]) was “Active” and the Activity (CCRF-CEM [27]) was “Active”.
